Measurements published in ChEMBL document CHEMBL1667799, “HIV-1 integrase strand-transfer inhibitors: design, synthesis and molecular modeling investigation” (Eur J Med Chem, 2011).

What was measured:
[1] = molecular target: Human immunodeficiency virus type 1 integrase (Human immunodeficiency virus 1) (UniProt Q7ZJM1)
[2] = Selectivity index, ratio of CC50 for human MT4 cells to EC50 for HIV13B; type: toxicity, cell-based; settings: read-out: Ratio CC50/EC50
Outline: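 Index calculated as CC50/EC50. CC50 is the concentration reducing MT-4 viability by 50%. EC50 is 50% protection against HIV-1 IIIB CPE after infection with 100–300 CCID50, across five-fold serial dilutions. Both are read by MTT assay.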

[3] = Cytotoxicity against human MT4 cells by MTT assay; type: cell-based
Outline: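 MT-4 cell viability read by MTT reduction to formazan by mitochondrial dehydrogenase, measured spectrophotometrically, across drug dilutions. CC50 is concentration reducing MT-4 viability by 50%. Values are averages ± SD.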

[4] = test system: Human immunodeficiency virus 1; assay: Antiviral activity against HIV1 3B infected in human MT4 cells assessed as inhibition of virus-induced cytopathic effect by MTT assay; type: functional, organism-based; settings: Human immunodeficiency virus 1, 3B
Outline: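 HIV-1 IIIB stock titrated on MT-4 cells to set CCID50. MT-4 cells infected with 100–300 CCID50 in presence of five-fold serial drug dilutions. Viability read by MTT reduction to formazan, measured spectrophotometrically. EC50 is concentration giving 50% protection against viral CPE. Values are averages ± SD.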

[5] = molecular target: Human immunodeficiency virus type 1 integrase (Human immunodeficiency virus 1, UniProt Q7ZJM1); assay: Inhibition of HIV-1 integrase after 1 hr by ELISA
Sequence of Human immunodeficiency virus type 1 integrase (Q7ZJM1 whole entry): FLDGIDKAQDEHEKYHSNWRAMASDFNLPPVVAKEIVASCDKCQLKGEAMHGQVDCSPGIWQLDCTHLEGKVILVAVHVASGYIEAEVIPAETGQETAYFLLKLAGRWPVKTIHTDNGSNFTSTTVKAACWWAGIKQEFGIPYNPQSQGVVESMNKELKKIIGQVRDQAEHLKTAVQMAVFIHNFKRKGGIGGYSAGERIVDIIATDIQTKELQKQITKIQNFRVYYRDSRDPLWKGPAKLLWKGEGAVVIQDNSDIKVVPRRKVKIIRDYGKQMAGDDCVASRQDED

Sequence of Human immunodeficiency virus type 1 integrase (Human immunodeficiency virus 1) (Q7ZJM1 as listed by the source): as the sequence (Q7ZJM1 whole entry) above

Row | Structure (SMILES) | C50 [1] [µM] | selectivity ratio [2] | CC50 [3] [µM] | EC50 [4] [µM] | IC50 [5] [µM]
1 | COc1cccc2c1c(C(=O)/C=C(\O)C(=O)O)cn2Cc1ccc(F)cc1 | 0.14 | 70 |  |  | 
2 | CCOC(=O)/C(O)=C/C(=O)c1cn(Cc2ccc(F)cc2)c2c(OC)c(OC)ccc12 | 17.4 | 11 | 119 | 10.4 | 7.41
3 | Cc1nnc(C(=O)NC(C)(C)c2nc(C(=O)NCc3ccc(F)cc3)c(O)c(=O)n2C)o1 |  |  | > 18 |  | 
4 | CCOC(=O)/C(O)=C/C(=O)c1cn(Cc2ccc(F)cc2)c2ccc(OC)c(OC)c12 | 0.015 | 28 | 111 | 3.96 | 0.9
5 | CCOC(=O)/C(O)=C/C(=O)c1cn(Cc2ccc(F)cc2)c2c(OC)cc(OC)cc12 | 34.9 | < 1 | 62.1 | > 62.1 | 18.1
6 | CCOC(=O)/C(O)=C/C(=O)c1cn(Cc2ccc(F)cc2)c2cc(OC)cc(OC)c12 | 1.29 | 22 | 55.4 | 2.48 | 2.79
7 | COc1ccc2c(c(C(=O)/C=C(\O)C(=O)O)cn2Cc2ccc(F)cc2)c1OC | 0.047 | 104 | 126 | 1.21 | 1.45
8 | CCOC(=O)/C(O)=C/C(=O)c1cn(Cc2ccc(F)cc2)c2cc(OC)c(OC)cc12 | 7.69 | < 1 | 21.8 | > 21.8 | 4.4
9 | COc1ccc2c(C(=O)/C=C(\O)C(=O)O)cn(Cc3ccc(F)cc3)c2c1OC | 6.37 | 9 | 130 | 14.7 | 3.55
10 | COc1cc(OC)c2c(c1)c(C(=O)/C=C(\O)C(=O)O)cn2Cc1ccc(F)cc1 | 0.006 | 7 | 58.5 | 8.51 | 0.251
11 | COc1cc2c(C(=O)/C=C(\O)C(=O)O)cn(Cc3ccc(F)cc3)c2cc1OC | 0.119 | 6 | 65.5 | 10.5 | 0.547
12 | COc1cc(OC)c2c(C(=O)/C=C(\O)C(=O)O)cn(Cc3ccc(F)cc3)c2c1 | 0.28 | 6 | 20.7 | 3.2 | 0.47
13 | CCOC(=O)/C(O)=C/C(=O)c1cn(Cc2ccc(F)cc2)c2c(OC)ccc(OC)c12 | 0.66 |  |  |  | 
